The results in this text go back to ChEMBL document CHEMBL1157807, “NO-releasing esters show carbonic anhydrase inhibitory action against human isoforms I and II” (Bioorg Med Chem, 2010).

Assay [1] deals with T1, Carbonic anhydrase 1 (Homo sapiens, UniProt P00915). In words: Competitive inhibition of human carbonic anhydrase 1 esterase activity by Lineweaver-Burke plot analysis. The method in brief:
(§1)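 Erythrocyte-purified human isozyme in the 4-nitrophenylacetate esterase assay, read at 348 nm over 3 min at 25 °C in Tris–SO4 pH 7.4. Three inhibitor concentrations are each tested against five substrate concentrations (0.15–0.75 mM). Ki and inhibition mode are taken from Lineweaver–Burk plots.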

The target in assay [2] is T2, Carbonic anhydrase 2 (Homo sapiens, UniProt P00918). In words: Competitive inhibition of human carbonic anhydrase 2 esterase activity by Lineweaver-Burke plot analysis. An outline of the steps:
as §1

Assay [3] deals with T2, Carbonic anhydrase 2. In words: Inhibition of human carbonic anhydrase 2 esterase activity by spectrophotometry. The note with it: read-out: I50. The method in brief:
(§2)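 Enzyme purified from human erythrocytes. Esterase activity is followed as 4-nitrophenylacetate conversion to 4-nitrophenylate by absorbance at 348 nm over 3 min at 25 °C, in Tris–SO4 buffer pH 7.4. A reference cuvette lacks enzyme. Each inhibitor concentration is run in triplicate, with uninhibited control activity set to 100%. IC50 is read from %activity vs [inhibitor] plots.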

For assay [4], the target named is T1, Carbonic anhydrase 1. In words: Inhibition of human carbonic anhydrase 1 esterase activity by spectrophotometry. The note with it: read-out: I50. An outline of the steps:
as §2

In assay [5] the target is T2, Carbonic anhydrase 2. In words: Uncompetitive inhibition of human carbonic anhydrase 2 esterase activity by Lineweaver-Burke plot analysis. The method in brief:
as §1

The target of assay [6] is T1, Carbonic anhydrase 1. In words: Noncompetitive inhibition of human carbonic anhydrase 1 esterase activity by Lineweaver-Burke plot analysis. An outline of the steps: as §1
For assay [7], the target named is T2, Carbonic anhydrase 2. In words: Noncompetitive inhibition of human carbonic anhydrase 2 esterase activity by Lineweaver-Burke plot analysis. The method in brief:
as §1

Assay [8] deals with T1, Carbonic anhydrase 1. In words: Uncompetitive inhibition of human carbonic anhydrase 1 esterase activity by Lineweaver-Burke plot analysis. The method in brief:
as §1

SMILES strings stand for the structures.

T1 sequence (P00915 whole entry): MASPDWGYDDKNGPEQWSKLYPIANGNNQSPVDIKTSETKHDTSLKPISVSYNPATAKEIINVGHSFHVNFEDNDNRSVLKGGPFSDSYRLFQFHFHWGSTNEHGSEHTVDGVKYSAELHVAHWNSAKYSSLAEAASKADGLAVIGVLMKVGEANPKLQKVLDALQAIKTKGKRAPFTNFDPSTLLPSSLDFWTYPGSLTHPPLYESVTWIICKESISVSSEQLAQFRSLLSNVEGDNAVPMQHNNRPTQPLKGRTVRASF

Regarding `O=[N+]([O-])O[C@@H]1CC2c3ccccc3C1[C@@H]2O` (stereo partly drawn), the inhibition constant (Ki) at Carbonic anhydrase 1 [1] was 18700 µM; at Carbonic anhydrase 2 [2], 196 µM. For the same compound, the IC50 at Carbonic anhydrase 2 [3] turned out to be 98.1 µM; at Carbonic anhydrase 1 [4], 10200 µM.
As to `O=[N+]([O-])O[C@H]1CC2CCC1[C@@H]2O` (stereo partly drawn), the Ki at Carbonic anhydrase 1 [1] amounted to 17200 µM; at Carbonic anhydrase 2 [2], 133 µM. Besides, the IC50 on Carbonic anhydrase 2 [3] was 73.1 µM; on Carbonic anhydrase 1 [4], 9100 µM.
On to `O=[N+]([O-])O[C@@H]1CC2CCC1[C@@H]2O` (stereo partly drawn), for which the figures for the Ki on Carbonic anhydrase 1 [1] and at Carbonic anhydrase 2 [2] were 13600 µM and 121 µM, respectively. For the same compound, the IC50 at Carbonic anhydrase 2 [3] is 65.1 µM; at Carbonic anhydrase 1 [4], 7130 µM.
`O=[N+]([O-])O[C@@H]1CC[C@H](Br)[C@@H]2CC[C@H]1O2`: the results for the Ki on Carbonic anhydrase 2 [5] and at Carbonic anhydrase 1 [6] were 223 µM and 22500 µM, respectively. The IC50 amounted to 110 µM at Carbonic anhydrase 2 [3] and 12100 µM at Carbonic anhydrase 1 [4].
Consider `O=[N+]([O-])O[C@H]1CCCCCC[C@@H]1O`, for which the Ki on Carbonic anhydrase 1 [6] amounted to 45200 µM; at Carbonic anhydrase 2 [7], 267 µM. Besides, the IC50 at Carbonic anhydrase 2 [3] is 181 µM; on Carbonic anhydrase 1 [4], 23000 µM.
`O=[N+]([O-])O[C@H]1CCCC[C@@H]1O`: the Ki at Carbonic anhydrase 1 [6] came out at 221000 µM; on Carbonic anhydrase 2 [7], 986 µM. The IC50 on Carbonic anhydrase 2 [3] came out at 560 µM.
On to `O=[N+]([O-])O[C@H]1CC=CC[C@@H]1O` (racemic), for which the Ki at Carbonic anhydrase 1 [6] stood at 274000 µM; on Carbonic anhydrase 2 [7], 1370 µM. The IC50 on Carbonic anhydrase 2 [3] was determined as 790 µM.
In the case of `O=[N+]([O-])O[C@H]1CC/C=C\CC[C@@H]1O` (racemic), the figures for the Ki at Carbonic anhydrase 1 [6] and at Carbonic anhydrase 2 [7] were 41800 µM and 541 µM, respectively. For the same compound, the IC50 came out at 243 µM on Carbonic anhydrase 2 [3] and 21000 µM at Carbonic anhydrase 1 [4].
As for `O=[N+]([O-])O[C@@H](CO)c1ccccc1` (single isomer, unassigned), the Ki worked out at 288000 µM on Carbonic anhydrase 1 [8] and 1140 µM on Carbonic anhydrase 2 [7]. Also, the IC50 on Carbonic anhydrase 2 [3] was determined as 632 µM.
